Residue numbers refer to the chain shown, from its start.
Columns and labels:
Type in all cases: cell-based
hTRPV4 = hTRPV4 (Homo sapiens, UniProt Q9HBA0); experiment: whole-cell patch-clamp of TRPV4 currents in HEK293 cells; conditions: compound 50 μmol/L; current elicited by 100 nmol/L GSK1016790A
In short: (§1)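 Human channel cDNAs were transiently transfected into HEK293 cells with Lipofectamine 2000. EGFP-positive cells were recorded whole-cell 18 h later at 22–24 °C with ~4.0 MΩ fire-polished pipettes. Cells were held at 0 mV with 500-ms ramps from −100 to +100 mV every 2 s. Test compound in perfusion solution was co-applied with agonist, and average current inhibition was summarised; n = 4–6.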

mTRPV3 T636A = molecular target: T1, mTRPV3 T636A (Mus musculus, UniProt Q8K424, T636A); experiment: whole-cell patch-clamp of mTRPV3 T636A mutant in HEK293 cells; conditions: compound 50 μmol/L; 2-APB; compared with WT mTRPV3
T1 sequence (Q8K424 1-791 T636A): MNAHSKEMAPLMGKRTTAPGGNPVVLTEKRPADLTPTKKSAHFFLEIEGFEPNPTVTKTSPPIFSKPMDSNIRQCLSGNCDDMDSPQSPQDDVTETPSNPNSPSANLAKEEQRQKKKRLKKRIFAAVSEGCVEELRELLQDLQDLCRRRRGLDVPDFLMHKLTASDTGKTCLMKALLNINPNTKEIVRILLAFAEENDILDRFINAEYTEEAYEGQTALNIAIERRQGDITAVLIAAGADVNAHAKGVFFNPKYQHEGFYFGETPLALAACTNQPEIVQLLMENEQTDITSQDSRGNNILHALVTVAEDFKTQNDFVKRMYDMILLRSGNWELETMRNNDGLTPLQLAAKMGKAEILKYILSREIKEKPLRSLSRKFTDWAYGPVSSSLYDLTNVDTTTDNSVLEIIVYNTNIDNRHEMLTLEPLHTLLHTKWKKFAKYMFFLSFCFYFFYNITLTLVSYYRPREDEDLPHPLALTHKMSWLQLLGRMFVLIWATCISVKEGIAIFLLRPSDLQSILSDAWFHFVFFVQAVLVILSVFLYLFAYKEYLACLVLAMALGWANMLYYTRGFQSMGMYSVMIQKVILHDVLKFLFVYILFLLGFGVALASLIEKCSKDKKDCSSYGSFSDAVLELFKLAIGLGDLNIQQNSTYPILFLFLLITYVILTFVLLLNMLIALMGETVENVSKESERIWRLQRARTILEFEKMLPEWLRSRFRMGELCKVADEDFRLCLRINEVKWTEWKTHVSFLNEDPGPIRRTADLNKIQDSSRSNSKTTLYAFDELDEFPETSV
In short: (§2)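 Mouse Trpv3 point mutants were made by site-directed mutagenesis, sequence-verified, and transiently expressed in HEK293 cells alongside wild-type mTRPV3. Whole-cell ramp recordings (−100 to +100 mV, 500 ms, holding 0 mV) were made at 22–24 °C. Currents were activated by 2-APB, and inhibition by 50 μmol/L test compound in the presence of 2-APB was compared with wild type; n = 3–8.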

mTRPV3 L669A = molecular target: T2, mTRPV3 L669A (Mus musculus, UniProt Q8K424, L669A); experiment: whole-cell patch-clamp of mTRPV3 L669A mutant in HEK293 cells; conditions: compound 50 μmol/L; 2-APB; compared with WT mTRPV3
T2 sequence (Q8K424 1-791 L669A): T1 sequence (Q8K424 1-791 T636A) with A636T, L669A
In short: as §2

hTRPV1 = hTRPV1 (Homo sapiens, UniProt Q8NER1); experiment: whole-cell patch-clamp of TRPV1 currents in HEK293 cells; conditions: compound 50 μmol/L; current induced by capsaicin 1 μmol/L
In short: as §1

mTRPV3 T665A = molecular target: T3, mTRPV3 T665A (Mus musculus, UniProt Q8K424, T665A); experiment: whole-cell patch-clamp of mTRPV3 T665A mutant in HEK293 cells; conditions: compound 50 μmol/L; 2-APB; compared with WT mTRPV3
T3 sequence (Q8K424 1-791 T665A): T1 sequence (Q8K424 1-791 T636A) with A636T, T665A
In short: as §2

Chain of hTRPV1 (Q8NER1 whole entry): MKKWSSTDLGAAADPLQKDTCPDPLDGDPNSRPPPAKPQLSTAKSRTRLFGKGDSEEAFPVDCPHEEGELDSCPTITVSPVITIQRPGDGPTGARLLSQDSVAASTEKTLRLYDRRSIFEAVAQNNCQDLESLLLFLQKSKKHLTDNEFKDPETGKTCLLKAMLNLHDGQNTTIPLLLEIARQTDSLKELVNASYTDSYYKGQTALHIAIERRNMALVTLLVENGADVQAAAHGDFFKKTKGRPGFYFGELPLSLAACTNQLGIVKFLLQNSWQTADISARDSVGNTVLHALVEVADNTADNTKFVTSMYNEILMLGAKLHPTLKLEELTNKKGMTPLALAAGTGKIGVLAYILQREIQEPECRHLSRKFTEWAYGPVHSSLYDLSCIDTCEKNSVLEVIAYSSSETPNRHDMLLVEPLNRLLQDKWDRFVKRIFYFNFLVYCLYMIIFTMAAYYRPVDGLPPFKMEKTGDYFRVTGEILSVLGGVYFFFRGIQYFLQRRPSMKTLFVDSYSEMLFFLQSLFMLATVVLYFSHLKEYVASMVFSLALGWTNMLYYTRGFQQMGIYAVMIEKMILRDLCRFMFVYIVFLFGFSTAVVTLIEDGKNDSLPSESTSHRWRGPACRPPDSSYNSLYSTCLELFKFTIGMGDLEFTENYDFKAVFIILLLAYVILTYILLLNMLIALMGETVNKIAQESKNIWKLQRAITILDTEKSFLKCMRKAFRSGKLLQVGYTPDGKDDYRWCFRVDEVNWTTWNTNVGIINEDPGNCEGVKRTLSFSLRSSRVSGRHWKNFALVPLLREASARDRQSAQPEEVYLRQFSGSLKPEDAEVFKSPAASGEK
Chain of hTRPV4 (Q9HBA0 whole entry, the tested form may be a part): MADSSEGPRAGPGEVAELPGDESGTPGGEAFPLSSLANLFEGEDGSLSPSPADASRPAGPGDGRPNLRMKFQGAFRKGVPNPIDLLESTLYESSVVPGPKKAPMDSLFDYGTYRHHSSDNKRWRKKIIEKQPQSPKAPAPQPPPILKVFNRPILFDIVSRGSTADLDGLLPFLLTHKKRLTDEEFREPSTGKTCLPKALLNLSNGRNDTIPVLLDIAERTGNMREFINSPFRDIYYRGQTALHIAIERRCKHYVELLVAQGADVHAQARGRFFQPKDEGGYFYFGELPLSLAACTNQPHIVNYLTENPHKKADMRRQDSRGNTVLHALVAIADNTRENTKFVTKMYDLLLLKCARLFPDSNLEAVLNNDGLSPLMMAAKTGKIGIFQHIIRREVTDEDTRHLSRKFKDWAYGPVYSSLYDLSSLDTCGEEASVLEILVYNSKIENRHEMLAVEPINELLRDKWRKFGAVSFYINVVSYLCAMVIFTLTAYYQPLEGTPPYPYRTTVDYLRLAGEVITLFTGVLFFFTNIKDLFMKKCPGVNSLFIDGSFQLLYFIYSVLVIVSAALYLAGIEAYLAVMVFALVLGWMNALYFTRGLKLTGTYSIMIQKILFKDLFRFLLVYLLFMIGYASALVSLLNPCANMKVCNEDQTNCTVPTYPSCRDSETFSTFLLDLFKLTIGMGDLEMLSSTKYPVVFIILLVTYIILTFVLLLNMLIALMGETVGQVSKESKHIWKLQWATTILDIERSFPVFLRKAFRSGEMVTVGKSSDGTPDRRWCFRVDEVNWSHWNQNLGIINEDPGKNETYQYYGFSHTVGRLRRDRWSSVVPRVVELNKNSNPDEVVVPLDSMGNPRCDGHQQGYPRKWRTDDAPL

Row | SMILES | inhibition of TRPV4 current (hTRPV4) | effect of mutation on compound-induced inhibition of mTRPV3 currents (mTRPV3 T636A) | effect of mutation on compound-induced inhibition of mTRPV3 currents (mTRPV3 L669A) | inhibition of TRPV1 currents (hTRPV1) | effect of mutation on compound-induced inhibition of mTRPV3 currents (mTRPV3 T665A)
1 | O=C(/C=C/c1ccc(O)c(O)c1)O[C@@H]1C[C@](O)(C(=O)O)C[C@@H](OC(=O)/C=C/c2ccc(O)c(O)c2)[C@H]1O [IAA, isochlorogenic acid A] | no inhibitory effect | markedly reduced | no obvious effect | no obvious inhibition | no obvious effect
2 | O=C(/C=C/c1ccc(O)c(O)c1)O[C@@H]1[C@H](O)C[C@@](O)(C(=O)O)C[C@H]1OC(=O)/C=C/c1ccc(O)c(O)c1 [IAB, isochlorogenic acid B] | no inhibitory effect | markedly reduced | no obvious effect | no obvious inhibition | no obvious effect

From publication PMC8897028 (Acta Pharmaceutica Sinica. B, 2021)
